Assays:
Type in all cases: functional
UACC-62 = assay: Cytotoxicity against human UACC62 cells assessed as cell growth at 0.01 uM after 48 hrs by sulforhodamine B assay; settings: UACC-62, 48 h, read-out: Activity
BT-549 = assay: Cytotoxicity against human BT549 cells assessed as cell growth at 100 nM after 48 hrs by sulforhodamine B assay; settings: BT-549, 48 h, read-out: Activity
Method in brief: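 NCI-60 five-dose screen. Cells were grown in RPMI 1640 with 5% FBS and 2 mM L-glutamine, plated at 5000–40,000 cells/well and preincubated for 24 h. Time-zero plates were TCA-fixed. DMSO-solubilized drug was added at five concentrations (10-fold or ½-log serial dilutions) for 48 h at 37 °C, 5% CO2. Cells were TCA-fixed, stained with 0.4% SRB and read at 515 nm. Percent growth used time-zero, control and test absorbances.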

K562 = assay: Cytotoxicity against human K562 cells assessed as cell growth at 10 uM after 48 hrs by sulforhodamine B assay; settings: K562, 48 h, read-out: Activity
M14 = assay: Cytotoxicity against human M14 cells assessed as cell growth at 100 nM after 48 hrs by sulforhodamine B assay; settings: M14, 48 h, read-out: Activity
MOLT-4 = assay: Cytotoxicity against human MOLT4 cells assessed as cell growth at 1 uM after 48 hrs by sulforhodamine B assay; settings: MOLT-4, 48 h, read-out: Activity
MDA-MB-468 = assay: Growth inhibition of human MDA-MB-468 cells after 48 hrs by sulforhodamine B assay; settings: MDA-MB-468, 48 h
Method in brief: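 NCI 60-cell screen, five-dose mode. Cells grown in RPMI 1640 with 5% FBS and 2 mM L-glutamine and plated at 5000-40,000 cells/well according to doubling time. After 24 h preincubation, a Tz plate was TCA-fixed. Five concentrations (10-fold or 1/2 log dilutions) were applied for 48 h at 37 °C. SRB staining read at 515 nm. IC50 taken from [(Ti-Tz)/(C-Tz)]×100 = 50.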

UO-31 = assay: Cytotoxicity against human UO31 cells assessed as cell growth at 0.01 uM after 48 hrs by sulforhodamine B assay; settings: UO-31, 48 h, read-out: Activity
PC-3 = assay: Cytotoxicity against human PC3 cells assessed as cell growth at 1 uM after 48 hrs by sulforhodamine B assay; settings: PC-3, 48 h, read-out: Activity
Malme-3M = assay: Cytotoxicity against human MALME-3M cells assessed as cell growth at 100 nM after 48 hrs by sulforhodamine B assay; settings: read-out: Activity
MDA-MB-435 = assay: Cytotoxicity against human MDA-MB-435 cells assessed as cell growth at 10 uM after 48 hrs by sulforhodamine B assay; settings: MDA-MB-435, 48 h, read-out: Activity
HL-60(TB) = assay: Cytotoxicity against human HL-60(TB) cells assessed as cell growth at 100 nM after 48 hrs by sulforhodamine B assay; settings: HL-60, 48 h, read-out: Activity
Method in brief: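 NCI 60-cell panel. Cells are grown in RPMI 1640 with 5% FBS and 2 mM L-glutamine, seeded at 5000–40,000 cells/well according to doubling time, and preincubated 24 h. Time-zero plates are TCA-fixed. Compound from DMSO stock is given at five 10-fold or 1/2-log concentrations for 48 h at 37 °C, 5% CO2. Suspension cells are fixed with 80% TCA (final 16%) and SRB-stained, with absorbance at 515 nm. Percent growth is derived from Tz, control and test readings.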

IGROV-1 = assay: Cytotoxicity against human IGROV1 cells assessed as cell growth at 0.01 uM after 48 hrs by sulforhodamine B assay; settings: IGROV-1, 48 h, read-out: Activity
SF-295 = assay: Cytotoxicity against human SF295 cells assessed as cell growth at 0.01 uM after 48 hrs by sulforhodamine B assay; settings: SF-295, 48 h, read-out: Activity
SK-MEL-5 [1] = assay: Cytotoxicity against human SK-MEL-5 cells assessed as cell growth at 100 nM after 48 hrs by sulforhodamine B assay; settings: SK-MEL-5, 48 h, read-out: Activity
CAKI-1 = assay: Cytotoxicity against human Caki1 cells assessed as cell growth at 100 nM after 48 hrs by sulforhodamine B assay; settings: CAKI-1, 48 h, read-out: Activity
786-0 = assay: Cytotoxicity against human 786-0 cells assessed as cell growth at 10 uM; settings: read-out: Activity
Method in brief: (§1)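 Single-dose NCI-60 screen at 10 µM. Cells were grown in RPMI 1640 with 5% FBS and 2 mM L-glutamine, then treated for 48 h at 37 °C. Protein was measured by SRB staining with absorbance at 515 nm. Percentage growth was recorded, and inhibition percentage was calculated as 100 minus growth percentage.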

[2] = Growth inhibition of human NCI60 cells at 10 uM after 48 hrs by sulforhodamine B assay relative to control; settings: NCI60, 48 h, read-out: GI
Method in brief: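 Single-dose NCI screen at 10 µM across the 60-line panel, 48 h exposure at 37 °C after a 24 h preincubation. Adherent cells were fixed with cold TCA and stained with 0.4% SRB, and absorbance was read at 515 nm. Inhibition % was taken as 100 minus growth %, and the mean across all lines was reported.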

UACC-257 = assay: Cytotoxicity against human UACC257 cells assessed as cell growth at 1 uM after 48 hrs by sulforhodamine B assay; settings: UACC-257, 48 h, read-out: Activity
HOP-62 = assay: Cytotoxicity against human HOP62 cells assessed as cell growth at 10 uM; settings: read-out: Activity; method in brief: as §1
OVCAR-5 = assay: Cytotoxicity against human OVCAR5 cells assessed as cell growth at 0.01 uM after 48 hrs by sulforhodamine B assay; settings: OVCAR-5, 48 h, read-out: Activity
SF-539 = assay: Cytotoxicity against human SF539 cells assessed as cell growth at 10 uM after 48 hrs by sulforhodamine B assay; settings: SF-539, 48 h, read-out: Activity
CCRF-CEM = assay: Growth inhibition of human CCRF-CEM cells after 48 hrs by sulforhodamine B assay
Method in brief: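 NCI five-dose SRB assay in RPMI 1640 with 5% FBS and 2 mM L-glutamine. Cells were preincubated 24 h, then exposed 48 h at 37 °C to five concentrations (10-fold or half-log serial dilutions from DMSO stocks). TCA fixation, SRB staining, and absorbance at 515 nm followed. IC50 was taken where [(Ti−Tz)/(C−Tz)]×100 = 50, with Tz as time-zero cell density.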

SK-MEL-5 [3] = assay: Cytotoxicity against human SK-MEL-5 cells assessed as cell growth at 10 uM; settings: read-out: Activity
Method in brief: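 NCI-60 screen: cells grown in RPMI 1640 with 5% FBS and 2 mM L-glutamine, plated at 5000–40,000 cells/well according to doubling time, and preincubated 24 h at 37 °C, 5% CO2. The single 10 µM dose (DMSO stock) was added, then incubated 48 h. Cells were TCA-fixed and stained with 0.4% SRB, read at 515 nm, and growth % calculated against time-zero and control plates.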

Compound	growth at 0.01 µM (UACC-62) [%]	growth at 0.1 µM (BT-549) [%]	growth at 10 µM (K562) [%]	growth at 0.1 µM (M14) [%]	growth at 1 µM (MOLT-4) [%]	GI50 (MDA-MB-468) [nM]	LC50 (concentration giving 50% net cell kill) (MDA-MB-468) [nM]	TGI (MDA-MB-468) [nM]	growth at 0.01 µM (UO-31) [%]	growth at 1 µM (PC-3) [%]	growth at 0.1 µM (Malme-3M) [%]	growth at 10 µM (MDA-MB-435) [%]	growth at 0.1 µM (HL-60(TB)) [%]	growth at 0.01 µM (IGROV-1) [%]	growth at 0.01 µM (SF-295) [%]	growth at 0.1 µM (SK-MEL-5 [1]) [%]	growth at 0.1 µM (CAKI-1) [%]	growth at 10 µM (786-0) [%]	inhibition of growth at 10 µM [2] [%]	growth at 1 µM (UACC-257) [%]	other results
COc1cc(C)cc(-c2c(-c3ccnc(-c4ccc(N(C)C)cc4)c3)cnn2CC#N)c1	38	-18	-5	-16	-2	26.1	1040	79.8	63	13	49	-23	-26	-3	56	-21	-21	-1.5	88.4	29	growth at 10 µM (HOP-62): 14.9%; growth at 0.01 µM (OVCAR-5): 73%; growth at 10 µM (SF-539): 2%; GI50 (CCRF-CEM): 237 nM; LC50 (CCRF-CEM): > 100000 nM; TGI (CCRF-CEM): > 100000 nM; growth at 10 µM (SK-MEL-5 [3]): -18.4%
COc1cc(C)cc(-c2nn(CC#N)cc2-c2ccc(-c3cccc(C(C)=O)c3)nc2)c1	90	85	9	58	19	275	52300	1490	86	20	66	-22	66	92	98	65	69	18	78.7	34	growth at 10 µM (HOP-62): 32.1%; growth at 0.01 µM (OVCAR-5): 68%; growth at 10 µM (SF-539): -48%; GI50 (CCRF-CEM): 2610 nM; LC50 (CCRF-CEM): > 100000 nM; TGI (CCRF-CEM): > 100000 nM; growth at 10 µM (SK-MEL-5 [3]): 4.86%
Cc1cc(O)cc(-c2nn(CC#N)cc2-c2ccnc(-c3ccc(N(C)C)cc3)c2)c1	96	87	-6	82	11	1630	9940	4020	84	18	94	-31	98	94	89	82	85	26.2	65.3	31	growth at 10 µM (HOP-62): 36.5%; growth at 0.01 µM (OVCAR-5): 91%; growth at 10 µM (SF-539): -71%; GI50 (CCRF-CEM): 3590 nM; LC50 (CCRF-CEM): > 100000 nM; TGI (CCRF-CEM): > 100000 nM; growth at 10 µM (SK-MEL-5 [3]): -16.3%

— ChEMBL document CHEMBL1165950, “Design and synthesis of new potent anticancer pyrazoles with high FLT3 kinase inhibitory selectivity” (Bioorg Med Chem, 2010)
